The values below come from ChEMBL document CHEMBL2385072, “Development of oleanane-type triterpenes as a new class of HCV entry inhibitors” (J Med Chem, 2013).

For one data set, the system named is HEK-293T. The data set can be described thus: Cytotoxicity against human 293T cells at 50 uM after 48 hrs by Alamar Blue assay. It is filed as cell-based. In short, it runs like this:
(§1)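 alamarBlue viability assay in HepG2, HeLa and 293T cells, compound up to 50 μM.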

Another data set addresses T1, CD81 antigen (Homo sapiens, UniProt P60033).
T1 sequence (P60033 whole entry): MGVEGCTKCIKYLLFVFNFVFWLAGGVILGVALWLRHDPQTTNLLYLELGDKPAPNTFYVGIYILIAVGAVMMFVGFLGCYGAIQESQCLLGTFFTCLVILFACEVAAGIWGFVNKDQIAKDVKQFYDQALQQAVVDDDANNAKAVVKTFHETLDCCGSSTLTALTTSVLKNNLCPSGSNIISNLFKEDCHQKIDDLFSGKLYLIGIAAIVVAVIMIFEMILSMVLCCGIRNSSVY
The data set can be described thus: Binding affinity to CD81 (unknown origin). In short, it runs like this:
(§2)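 BIAcore: E2 immobilized on a streptavidin sensor via SA–biotin and exposed to CD81 at 40.9–654.5 nM to fit K_D. CD81 was also tested together with compound.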

Data set [1] is described as follows: Hemolytic activity against rabbit RBC after 60 mins by spectrophotometry. It is filed as ADME, cell-based, Oryctolagus cuniculus, Erythrocyte. In short, it runs like this: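 2% rabbit erythrocytes in 130 mM NaCl, 20 mM Tris-HCl pH 7.4 incubated with serially diluted compounds for 60 min at 37 °C. Hemolysis read as absorbance at 540 nm.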
A further data set relates to HeLa. The data set can be described thus: Cytotoxicity against human HeLa cells at 50 uM after 48 hrs by Alamar Blue assay. It is filed as cell-based. The procedure, abridged: as §1
Background: Resazurin is reduced to fluorescent resorufin, in cell work by metabolically active cells.

The test system of a further data set is HepG2. The data set can be described thus: Cytotoxicity against human HepG2 cells at 50 uM after 48 hrs by Alamar Blue assay. Conditions: hepg2, 48 h. Format: cell-based. In short, it runs like this: as §1
Data set [2] concerns Hepatitis C virus. The data set can be described thus: Antiviral activity against pseudo HCV infected in human 293T cells assessed as inhibition of HCV pseudo particles entry after 72 hrs by luciferase reporter gene assay. Format: functional, organism-based, Hepacivirus hominis. In short, it runs like this:
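HCVpp (HCV E1/E2 on Env/Vpr-deficient HIV luciferase vector, made in 293T by cotransfection, harvested 72 h) added to 5×10^3 Huh-7 cells/well with compound at final 1 or 5 μM in 1% DMSO; 72 h, 37 °C; luciferase read. Inhibition = 100 − % of DMSO control after uninfected-well background subtraction; VSVpp run in parallel; duplicate, ≥3 experiments.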
For orientation: Reporter assays use an easily measured gene product as a stand-in for the process of interest.

Data set [3] has as its system Hepatitis C virus. Put plainly: Antiviral activity against pseudo HCV infected in human 293T cells assessed as inhibition of HCV pseudo particles entry at 10 uM after 72 hrs by luciferase reporter gene assay. The note with it: HEK-293T. Format: functional, Hepacivirus hominis.
The subject of data set [4] is Hepatitis C virus. The data set can be described thus: Antiviral activity against pseudo HCV infected in human 293T cells assessed as inhibition of HCV pseudo particles entry at 5 uM after 72 hrs by luciferase reporter gene assay. It is filed as functional, Hepacivirus hominis. The note with it: HEK-293T.
Data set [5] has as its system Hepatitis C virus. Put plainly: Antiviral activity against pseudo HCV infected in human 293T cells assessed as inhibition of HCV pseudo particles entry at 1 uM after 72 hrs by luciferase reporter gene assay. Format: functional, Hepacivirus hominis. Conditions: HEK-293T.
Data set [6] deals with Vesicular stomatitis virus. Put plainly: Antiviral activity against pseudo VSV infected in human 293T cells assessed as inhibition of vesicular stromatis G protein pseudo particles entry at 1 uM after 72 hrs by luciferase reporter gene assay. It is filed as functional. The note with it: HEK-293T.
The test system of data set [7] is Hepatitis C virus. Put plainly: Ratio of echinocystic acid IC50 to compound IC50 for pseudo HCV infected in human 293T cells assessed as inhibition of HCV pseudo particles entry after 72 hrs by luciferase reporter gene assay. It is filed as functional, Hepacivirus hominis. In short, it runs like this: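 HCVpp luciferase entry assay in Huh-7 cells, 72 h at 37 °C. Six-point curves at tenfold steps, 1 nM–100 μM or 0.5 nM–50 μM. Each concentration in triplicate, mean and SD.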

The test system of data set [8] is Vesicular stomatitis virus. Put plainly: Antiviral activity against pseudo VSV infected in human 293T cells assessed as inhibition of vesicular stromatis G protein pseudo particles entry at 5 uM after 72 hrs by luciferase reporter gene assay. Format: functional. Conditions: HEK-293T.
Data set [9] can be described thus: Inhibition of HCV envelope protein E2 protein interaction with CD81 receptor (unknown origin) by BIAcore assay. Further details: species or system Hepacivirus hominis. The procedure, abridged: as §2
On the technique in general: Surface plasmon resonance follows binding to a sensor surface in real time, without labels.

In data set [10] the test system is Hepacivirus hominis. The data set can be described thus: Binding affinity to HCV envelope protein E2 protein by SPR method. The procedure, abridged: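 E2 loaded on streptavidin-coated biosensors and exposed to compound at 3.125–100 μM to obtain binding curves and K_D. Competition was also tested as E2 binding to a biotin-labelled compound chip in the presence of free compound at varied doses.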

In data set [11] the test system is Hepatitis C virus. The data set can be described thus: Antiviral activity against pseudo HCV infected in human Huh7 cells at 10 uM after 72 hrs. Format: functional, organism-based. The note with it: Hepacivirus hominis, Huh-7. In short, it runs like this: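 Post-entry: Huh7 cells infected with HCVpp at 37 °C for 6 h, washed, then treated with 10 μM compound at 37 °C for 72 h. Normalized to 0.5% DMSO. CD81 antibody 5 nM as control.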

Data set [12] relates to Hepacivirus hominis. Put plainly: Binding affinity to HCV envelope protein E2 protein by pull down assay. The procedure, abridged: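 Biotin-labelled probe incubated with lysate of HCVpp-packaging cells and captured on streptavidin agarose. Free biotin and unlabelled compound served as parallel probes. For competition, excess free compound was added to the lysate. Bound E2 was detected.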

Data set [13] relates to Hepatitis C virus. Put plainly: Antiviral activity against pseudo HCV infected in human Huh7 cells assessed as inhibition of HCV pseudo particles entry at 10 uM after 72 hrs. Conditions: Hepacivirus hominis, Huh-7. Format: functional, organism-based. In short, it runs like this:
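Co-treatment: Huh7 cells infected with HCVpp (or VSVpp) with 10 μM compound present throughout, 72 h at 37 °C. Normalized to 0.5% DMSO (final). CD81 antibody (5 nM) was the positive control and an unrelated compound the negative control. Luciferase read-out.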

The subject of data set [14] is Hepatitis C virus. Put plainly: Antiviral activity against pseudo HCV infected in human Huh7 cells assessed as inhibition of HCV pseudo particles entry at 10 uM incubated for 3 hrs prior to virus addition measured after 72 hrs. Format: functional, organism-based. The note with it: Hepacivirus hominis, Huh-7. In short, it runs like this: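 Pretreatment: Huh7 cells exposed to 10 μM compound for 3 h at 37 °C, washed, then infected with HCVpp for 72 h at 37 °C. Normalized to 0.5% DMSO. CD81 antibody 5 nM as control.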

The test system of data set [15] is Hepatitis C virus. Put plainly: Antiviral activity against pseudo HCV infected in human Huh7 cells assessed as inhibition of HCV pseudo particles entry at 10 uM incubated for 3 hrs. The note with it: Hepacivirus hominis, Huh-7. It is filed as functional, organism-based. In short, it runs like this:
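Prebinding: Huh7 cells exposed to HCVpp plus 10 μM compound at 4 °C for 3 h, washed free of virus and compound, then cultured 72 h at 37 °C. Normalized to 0.5% DMSO. CD81 antibody 5 nM as control.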

Data set [16] deals with Hepatitis C virus. The data set can be described thus: Antiviral activity against pseudo HCV infected in human Huh7 cells assessed as inhibition of HCV pseudo particles entry at 10 uM incubated for 3 hrs prior to compound addition measured after 72 hrs. Format: functional, organism-based. The note with it: Hepacivirus hominis, Huh-7. In short, it runs like this: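 Post-binding/pre-entry: Huh7 cells incubated with HCVpp at 4 °C for 3 h, washed, then treated with 10 μM compound at 37 °C for 72 h. Normalized to 0.5% DMSO. CD81 antibody 5 nM as control.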

Each structure is given as a SMILES string. The source made the active and inactive calls. The calls are words filed in the database; no cut-off is given here.

Usually Kd stands for the concentration at which binding is half-saturated. With `CC1(C)CC[C@]2(C(=O)O)[C@H](O)C[C@]3(C)C(=CC[C@@H]4[C@@]5(C)CC[C@H](O)C(C)(C)[C@@H]5CC[C@]43C)[C@@H]2C1` [ECHINOCYSTIC ACID], the Activity result in the data set with HEK-293T, in the data set with HeLa and in the data set with HepG2 was “Non-toxic” in each case. Also, the Kd at CD81 antigen is 21 nM. The HC50 at 1 h in [1] (rabbit red blood cells, read-out: CC50) was 15 µM.
By IC50 is commonly meant the concentration needed to halve the response being measured. As a reminder, the inhibition is the share of the control response that was lost under treatment. For the compound `CC1(C)CC[C@]2(C(=O)O)CC[C@]3(C)C(=CC[C@@H]4[C@@]5(C)CC[C@H](O)C(C)(C)[C@@H]5CC[C@]43C)[C@@H]2C1` [OLEANOLIC_ACID], the IC50 in the data set with Hepatitis C virus [2] was found to be 10000 nM. Further, the Activity result in [1] (erythrocyte, 1 h) is recorded as “Toxic”. Besides, the inhibition at 10 µM with Hepatitis C virus [3] was determined as 65%.
Turning to `CC1(C)CC[C@]2(C(=O)NCc3cn(CCCn4cc(CNC(=O)[C@]56CCC(C)(C)C[C@H]5C5=CC[C@@H]7[C@@]8(C)CC[C@H](O)C(C)(C)[C@@H]8CC[C@@]7(C)[C@]5(C)C[C@H]6O)nn4)nn3)[C@H](O)C[C@]3(C)C(=CC[C@@H]4[C@@]5(C)CC[C@H](O)C(C)(C)[C@@H]5CC[C@]43C)[C@@H]2C1`, the IC50 in the data set with Hepatitis C virus [2] amounted to 10 nM. Further, the Activity entry with HEK-293T, in the data set on HeLa and in the data set on HepG2 was “Non-toxic” each time. The inhibition at 5 µM with Hepatitis C virus [4] came to 89%; in [8], 11.9%. Further, the results for the inhibition at 1 µM (in the data set with Hepatitis C virus [5]; in data set [6]) were 86.3% and 16.5%, respectively. The “Ratio IC50” value with Hepatitis C virus [7] turned out to be 200.
`CC1(C)CC[C@]2(C(=O)O)[C@H](O)C[C@]3(C)C(=CC[C@@H]4[C@@]5(C)CC[C@H](O)C(C)(C)[C@@H]5CC[C@]43C)[C@H]2C1` [ECHINOCYSTIC ACID] gave a Kd in data set [9] of 24 µM. Further, in the data set with Hepatitis C virus [2], the IC50 amounted to 1400 nM. Moreover, the Activity result in the data set with Hepacivirus hominis [10] was “Dose-dependent effect”. The result in the data set with Hepatitis C virus [11] was inactive. Besides, the result in the data set with Hepacivirus hominis [12] was Active. The inhibition result in the data set on Hepatitis C virus [13], in the data set on Hepatitis C virus [14], with Hepatitis C virus [15] and with Hepatitis C virus [16] was “Active” throughout. Also, the inhibition at 5 µM in the data set with Hepatitis C virus [4] came out at 77.7%; in [8], 9%. In addition, the inhibition at 1 µM is 27.5% in the data set with Hepatitis C virus [5] and 7.2% in data set [6]. Also, in the data set with Hepatitis C virus [3], the inhibition at 10 µM stood at 90%.
Consider `CC(=O)OC[C@H]1O[C@@H](O[C@H]2[C@H](OC(C)=O)[C@@H](OC(C)=O)[C@H](OC(=O)[C@]34CCC(C)(C)C[C@H]3C3=CC[C@@H]5[C@@]6(C)CC[C@H](O)C(C)(C)[C@@H]6CC[C@@]5(C)[C@]3(C)C[C@H]4O)O[C@@H]2COC(C)=O)[C@H](OC(C)=O)[C@@H](OC(C)=O)[C@H]1OC(C)=O`, for which the half-inhibitory concentration (IC50) in the data set on Hepatitis C virus [2] stood at 300 nM. The Activity entry with HEK-293T, with HeLa and with HepG2 was “Non-toxic” in each case. Moreover, the inhibition at 5 µM with Hepatitis C virus [4] is 88.6%; in [8] it was 14.9%. Besides, the inhibition at 1 µM in the data set on Hepatitis C virus [5] is 80.4%; in data set [6], 11.2%. Further, in the data set on Hepatitis C virus [7], the “Ratio IC50” value worked out at 5.
